High-throughput results: PubChem BioAssay, several laboratories
WT yeast gro inh – growth inhibition of WT yeast, mitochondrial fusion screen. mitochondrial fusion phenotypic screen, WT strain. inhibition, % at 10 µM. 190,000 tested, 2.1% active; in the data active means inhibition above about 58%; tested in S. cerevisiae
SKKanGAS inh – inhibitors of SKKanGAS S. pyogenes growth in kanamycin (SK-promoter or general growth effect); BacTiter-Glo, 6 h; inhibition, % at 7.5 µM; 300,000 tested, 1.3% active;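 active means mean replicate score, as percent of positive control median, at least 50; inconclusive means mean below 50 but one replicate at or above 50; inactive means mean and every replicate below 50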;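 further: strain carries kanamycin resistance gene driven by streptokinase promoter and grows in 40 µg/ml kanamycin; loss of luminescence reflects streptokinase promoter inhibition or plain growth inhibition; 0% = median of DMSO wells and 100% = positive control at its reference dose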
Cl transport mod – modulators of human KCC2 chloride dependent transport | Q9H2X9 | KCC2 cells, thallium flux FluoZin-2 fluorescence | B-score of Tl+ flux slope (higher = more flux/activation; lower = inhibition) at 10 µM | 190,000 tested, 2.2% active;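 active means thallium flux slope and its plate-corrected score both differing from the plate sample mean at a set confidence after two filtering rounds, in either direction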;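 further: slope of fluorescence scaled to starting intensity during 10 to 20 s after thallium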
Target sequence (Q9H2X9 whole entry, looked up): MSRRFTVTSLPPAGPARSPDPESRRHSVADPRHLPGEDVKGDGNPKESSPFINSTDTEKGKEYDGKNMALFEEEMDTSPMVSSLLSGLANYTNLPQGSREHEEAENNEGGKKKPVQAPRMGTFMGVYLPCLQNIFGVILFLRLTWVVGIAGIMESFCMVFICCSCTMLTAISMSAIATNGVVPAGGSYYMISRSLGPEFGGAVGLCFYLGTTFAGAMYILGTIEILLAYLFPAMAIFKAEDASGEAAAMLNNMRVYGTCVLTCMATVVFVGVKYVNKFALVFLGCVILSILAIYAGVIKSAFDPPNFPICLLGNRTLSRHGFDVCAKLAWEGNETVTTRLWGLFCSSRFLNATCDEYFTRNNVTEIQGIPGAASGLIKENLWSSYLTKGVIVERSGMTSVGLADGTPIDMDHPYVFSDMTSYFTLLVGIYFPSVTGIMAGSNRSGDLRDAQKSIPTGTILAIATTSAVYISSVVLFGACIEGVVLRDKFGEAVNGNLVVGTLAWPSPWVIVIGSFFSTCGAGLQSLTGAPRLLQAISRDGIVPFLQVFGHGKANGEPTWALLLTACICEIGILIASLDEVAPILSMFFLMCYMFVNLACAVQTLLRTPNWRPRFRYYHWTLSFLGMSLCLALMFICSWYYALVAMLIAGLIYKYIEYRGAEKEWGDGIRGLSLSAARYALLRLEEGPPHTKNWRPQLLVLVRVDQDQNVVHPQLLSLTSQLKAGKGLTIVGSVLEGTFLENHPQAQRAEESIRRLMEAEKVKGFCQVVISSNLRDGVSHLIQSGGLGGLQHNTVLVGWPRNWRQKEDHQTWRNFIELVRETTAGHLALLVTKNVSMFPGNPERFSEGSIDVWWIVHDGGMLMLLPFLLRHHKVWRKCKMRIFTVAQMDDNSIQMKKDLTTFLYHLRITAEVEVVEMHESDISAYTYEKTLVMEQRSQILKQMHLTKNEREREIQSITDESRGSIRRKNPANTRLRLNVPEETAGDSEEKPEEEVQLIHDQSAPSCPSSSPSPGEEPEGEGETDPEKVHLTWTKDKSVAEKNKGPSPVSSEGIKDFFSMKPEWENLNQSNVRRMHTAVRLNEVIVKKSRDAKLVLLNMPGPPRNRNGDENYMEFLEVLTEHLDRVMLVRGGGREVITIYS
Ins promoter up – MIN6 insulin promoter up-regulation; AID 1625; MIN6 insulin promoter-GFP reporter, high-content imaging; active compounds read high; z-score at 5 µM; 190,000 tested, 0.3% active;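 active means z-score above 3 at 5 µM with at least 500 cells counted in the well; inconclusive means wells under 500 cells, flagged as cytotoxic or low count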
Autophagy mod – modulators of autophagy. MEF GFP-LC3 puncta imaging; test concentration mostly 10 µM. calls only at 10 µM (by protocol). 190,000 tested, 0.98% active;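 active means percentage of spot-positive cells more than 3 SD above its plate mean, without a fluorescence outlier flag or 80% toxicity; inconclusive means no clear call, values can overlap the other calls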;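 further: spot-positive cell cutoff set from DMSO-treated cells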
Rad51 HR inh – Rad51 (human) homologous recombination inhibition; Q06609; hRad51 DNA strand exchange, fluorescence dequenching; inhibition, % at 10 µM; 200,000 tested, 0.085% active; AID 1385;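 active means inhibition above 40% at the single screening dose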;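 further: 0% = DMSO control wells and 100% = blanks with heterologous ssDNA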
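Material: Human Rad51 nucleoprotein filaments preassembled on unlabelled ssDNA | Also added: Labelled 47-mer dsDNA for strand exchange | Dosing: Single dose, 10 µM final compound | Schedule: 30-min compound preincubation and 15-min exchange, both room temperature | Technique: Fluorescence dequenching at 485/520 nm | Measure: Percent inhibition relative to plate controls and blanks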
An asterisk follows results filed as active; i = inactive; ? = inconclusive; . = no result shown; + = active, no number. Sampled rows, rich in hits. Any-hit rate of the full collection: about 4.2%.

SMILES	WT yeast gro inh	SKKanGAS inh	Cl transport mod	Ins promoter up	Autophagy mod	Rad51 HR inh
CCn1c2ccc(OC)cc2c2nc3ccccc3nc21	-7	8	-1.1	0.05	i	-4
CC(C)COCc1ccc(O)c2ncccc12	16	83*	-2.3	-2.3	i	.
COc1ccc(Cn2cc3c(-c4ccc(F)cc4)nnc-3c3cc(OC)c(OC)cc32)cc1	-3	.	.	-0.07	i	-12
CCN(CC)CCOc1ccc2c(c1)C(=NO)c1cc(OCCN(CC)CC)ccc1-2	-10	-8	-0.87	-2.5	+	4
O=C(N/N=C/c1c(O)n(-c2ccccc2Cl)c(=O)c2ccccc12)c1cccnc1	15	71*	-1.3	0.31	i	-26
Oc1c(N=NC(=S)Nc2ccccc2F)c2ccccc2n1Cc1cccc(Cl)c1	-17	52*	3.6	0.38	i	-21
CCc1cc(=O)oc2cc3occ(-c4ccc(OC)c(F)c4)c3cc12	-18	30	-0.011	-1	+	9
Cc1ccc(Cl)cc1N1CCN(Cc2nnnn2C2CCCCC2)CC1	74*	11	.	0.61	i	6
Clc1ccc(C#Cc2cccnc2)cc1	.	-6	.	.	.	.
COc1ccc(CNC(=O)Cc2cccs2)cc1	.	-3	.	.	.	.
CCOC(=O)Nc1nc(-c2ccccc2)c(C(=O)c2ccccc2)s1	19	18	-0.88	-0.18	+	5
COc1ccc(-n2c(=S)[nH]c3sc4c(c3c2=O)CCN(C)C4)cc1	.	-2	0.17	-0.61	.	-5
Cc1cccc(C)c1-n1ncc(C(=O)NC2CCCC2)c1C1CCNCC1	.	0	.	.	.	.
C/C(=N\Nc1ccccn1)c1ccc(C(C)C)cc1	76*	13	0.49	0.76	i	9
O=C(Nc1nc2ccccc2n1CCN1CCCCC1)c1ccco1	-11	-5	0.59	0.2	i	-8
Cc1ccc(-n2[nH]c(C)c(/C=N/c3ccccn3)c2=O)cc1	35	5	.	-0.25	i	-1
CCOC(=O)N=Nc1c2ccccc2c2nc3no[nH]c3nc12	96*	9	3.5	-1.5	?	1
CC(C)=CCc1cc(-c2oc3cc(O)cc(O)c3c(=O)c2O)ccc1O	.	31	.	.	.	-7
O=C(CCc1nnc(CCCc2ccccc2)o1)NCCCC1CCCC1	39	-11	-3.1	0.96	i	-4
O=C(O)CC/C(=N\Nc1ccc([N+](=O)[O-])cc1S(=O)(=O)N1CCOCC1)c1cccs1	.	10	.	0.02	.	-6
Cc1onc(-c2ccccc2)c1C(=O)NNC(=S)NC(=O)c1ccc(Br)cc1	31	125*	20*	0.03	i	1
O=C(NN=C1c2ccccc2-c2ccccc21)c1ccccc1Br	3	-17	14*	1.8	i	-3
CC(C)CCNC(=S)Nc1ccc([N+](=O)[O-])cc1	79*	2	-2.4	-5	i	.
c1ccc(Cn2ncc3c(N4CCCCC4)ncnc32)cc1	16	7	-4.1*	.	i	-8
COc1ccc(CCN2C(=O)N[C@@H](C(C)C)C2=O)cc1	.	1	.	.	.	.
SMILES	WT yeast gro inh	SKKanGAS inh	Cl transport mod	Ins promoter up	Autophagy mod	Rad51 HR inh
COc1ccc(NC(=S)NC2CCCCCC2)c(OC)c1	64*	7	-0.31	-0.46	i	1
N=c1c2c(n(Cc3ccc(Br)cc3)c3c1CCC3)CCCC2	58*	-3	-0.37	?	i	11
CC12CCC(C(=O)N(Cc3ccccc3)Cc3ccccc3)(OC1=O)C2(C)C (stereo not drawn)	79*	-1	.	-0.87	i	10
Cc1ccc2c(c1)c(N=O)c(O)n2Cc1ccc(Cl)cc1	74*	43	0.026	-0.55	i	15
O=C(Nc1ccccc1)n1cc(-c2ccccn2)c(N2CCOCC2)n1	0	-2	0.18	0.46	i	12
CC(=O)Nc1ccccc1OCc1cnc(Cl)s1	-8	0	0.25	0.01	i	4
S=C(NNc1nc(Nc2ccccc2)nc(N2CCCCC2)n1)NC1CCCCC1	14	60*	1.4	-1	i	-14
c1ccc(-c2cnn3c(-c4ccccc4)c(-c4ccccc4)nc3n2)cc1	21	.	i	17*	?	i
CCOC(=O)c1nc(Nc2ccc(Nc3ccccc3)cc2)c2ccccc2n1	72*	56*	-1.6	.	i	-4
Cc1ccc(C2(C(F)(F)F)N=C3Sc4cc(C)ccc4N3C(=O)N2)cc1 (stereo not drawn)	-15	-2	0.31	3.5*	i	.
O=C(NCCNC(=O)c1ccc(-c2ccc(Cl)c(Cl)c2)o1)c1cnccn1	.	-8	.	.	.	.
COc1ccc(/C=C2\SC(=S)N(CCC(=O)N3CCCCC3)C2=O)cc1	.	-1	.	.	.	.
Cc1nc(N2CCN(C)CC2)c2c3c(sc2n1)CCCC3	.	5	.	.	.	.
Cc1cccc(NC(=S)N/N=C/c2cccc(O)c2)c1C	.	1	0.98	-0.59	.	.
O=C(CSc1ncn[nH]1)NC1CC2CCC1C2 (stereo not drawn)	4	-5	.	1.2	+	2
O=C(N/N=C\C=C\c1ccc([N+](=O)[O-])o1)c1cccs1	.	91*	.	.	.	.
CCOc1cccc(C(=O)Nc2cccc(C(C)=O)c2)c1	22	-9	0.056	1	i	.
O=C(Nc1nnc(-c2ccccc2)o1)Nc1ccc(F)cc1F	3	-4	3.7	-0.39	i	1
CCCN1C(=O)/C(=C/c2ccc(C)s2)NC1=S	7	-30	40*	.	i	-7
COc1ccc(C2(C#N)CCC(=O)N2c2ccccc2)cc1 (stereo not drawn)	.	-6	0.0096	-0.92	.	10
COC(=O)Nc1snnc1C	63*	-12	-0.48	1.4	i	0
CCOC(=O)CSC1=C(C#N)C(c2ccc(C)cc2)C(C(=O)OC)C(=O)N1 (stereo not drawn)	16	4	.	-0.68	i	0
Cc1c(Cc2ccccc2)c(=O)oc2cc(OCC(=O)NCC3CCC(C(=O)O)CC3)ccc12 (stereo not drawn)	.	25	.	.	.	.
CCOc1ccc(CCNC(=O)CCC(=O)N2CCOc3ccccc32)cc1OCC	.	-6	.	.	.	.
Fc1ccc(NC(=S)N/N=C/c2cccc(Br)c2)c(F)c1	22	-18	4*	-0.44	i	-1
SMILES	WT yeast gro inh	SKKanGAS inh	Cl transport mod	Ins promoter up	Autophagy mod	Rad51 HR inh
NC(=O)NCCC1=CCCCC1	59*	4	-0.47	-0.07	i	.
CC(=O)c1csc(CS(=O)(=O)c2ccccn2)n1	.	-2	-0.61	.	.	3
CC(Cc1ccccc1)NC(=O)CN1C(=O)c2ccccc2S1(=O)=O (stereo not drawn)	.	-2	.	.	.	.
CC(C)(C)NC(=O)Cc1ccc(S(=O)(=O)N2CCCC2)s1	-21	-10	0.027	0.39	i	-3
O=C1CCc2ccc(OCCCCN3CCN(c4cccc(Cl)c4Cl)CC3)cc2N1	84*	10	0.52	0.16	.	4
CC(=O)N1CCN(S(=O)(=O)c2cccc(C(=O)N(Cc3ccccc3)c3cccc(C)c3)c2)CC1	.	-17	.	.	.	.
Cc1cc(=O)oc2c1ccc1oc(/C(=N/O)c3ccccc3)c(C)c12	21	30	0.026	-0.41	i	5
